Screens deposited in PubChem BioAssay by several laboratories.
The list is not random: actives were taken first. Their share in the collection is about 4%.
MT stabilize HCS: stabilizes microtubules in HeLa cells; HeLa tubulin immunostaining HCS, 24 h; share of cells brighter than vehicle mean+2SD; % tubulin-high responders, % at 10 µM; 200,000 compounds, 0.83% hits;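 active = plate Z-score above 3 for both tubulin-high and condensed-nucleus cell shares, with cell loss under 80%, at 10 µM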;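 also: anti alpha tubulin signal scored within the nucleus-defined area of each cell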
Pf gametocyte: inhibitors of late stage P. falciparum gametocyte viability; P. falciparum stage V gametocytes, ATP luminescence, 24 h; inhibition, % at 10.9 µM; 150,000 compounds, 0.065% hits;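 active = inhibition above the mean plus 3 SD of compounds within the control limits, set per campaign, cut at about 38% in these data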;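 also: 0% = DMSO wells and 100% = medium only without gametocytes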
bCat nuc transl: beta-catenin nuclear translocation modulation | nuclear translocation activity, % at 5 µM | 190,000 compounds, 0.3% hits | HeLa beta-catenin nuclear translocation, immunofluorescence imaging | AID 1665;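 active = nuclear translocation activity above 50% at 5 µM, with a well cell count of 50 or more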;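 also: per-cell ratio of nuclear to cytoplasmic median beta-catenin stain intensity; plate controls were DMSO negative control for no effect and GSK-3 inhibitor IX positive control for full effect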
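Test system: human HeLa cells, native beta-catenin. Compound dosing: 5 µM primary single dose, 0.1% DMSO, 0.02–20 µM confirmation series. Incubation: compound exposure 24 h at 37°C. Detection: beta-catenin immunostaining with DAPI counterstain, 20x imaging, 6 fields/well. Read-out basis: Nuclear/cytoplasmic beta-catenin signal ratio, % activation.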
WT yeast gro inh: growth inhibition of WT yeast, mitochondrial fusion screen. mitochondrial fusion phenotypic screen, WT strain. inhibition, % at 10 µM. 190,000 compounds, 2.1% hits. AID 1362; in the data active = inhibition above about 58%; tested in S. cerevisiae
KCC2 mod: modulators of human KCC2 chloride dependent transport; B-score of Tl+ flux slope (higher = more flux/activation; lower = inhibition) at 10 µM; Q9H2X9; 190,000 compounds, 2.2% hits; KCC2 cells, thallium flux FluoZin-2 fluorescence;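 active = thallium flux slope and its plate-corrected score both differing from the plate sample mean at a set confidence after two filtering rounds, in either direction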;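 also: slope of fluorescence scaled to starting intensity during 10 to 20 s after thallium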
Target sequence (Q9H2X9 whole entry, looked up): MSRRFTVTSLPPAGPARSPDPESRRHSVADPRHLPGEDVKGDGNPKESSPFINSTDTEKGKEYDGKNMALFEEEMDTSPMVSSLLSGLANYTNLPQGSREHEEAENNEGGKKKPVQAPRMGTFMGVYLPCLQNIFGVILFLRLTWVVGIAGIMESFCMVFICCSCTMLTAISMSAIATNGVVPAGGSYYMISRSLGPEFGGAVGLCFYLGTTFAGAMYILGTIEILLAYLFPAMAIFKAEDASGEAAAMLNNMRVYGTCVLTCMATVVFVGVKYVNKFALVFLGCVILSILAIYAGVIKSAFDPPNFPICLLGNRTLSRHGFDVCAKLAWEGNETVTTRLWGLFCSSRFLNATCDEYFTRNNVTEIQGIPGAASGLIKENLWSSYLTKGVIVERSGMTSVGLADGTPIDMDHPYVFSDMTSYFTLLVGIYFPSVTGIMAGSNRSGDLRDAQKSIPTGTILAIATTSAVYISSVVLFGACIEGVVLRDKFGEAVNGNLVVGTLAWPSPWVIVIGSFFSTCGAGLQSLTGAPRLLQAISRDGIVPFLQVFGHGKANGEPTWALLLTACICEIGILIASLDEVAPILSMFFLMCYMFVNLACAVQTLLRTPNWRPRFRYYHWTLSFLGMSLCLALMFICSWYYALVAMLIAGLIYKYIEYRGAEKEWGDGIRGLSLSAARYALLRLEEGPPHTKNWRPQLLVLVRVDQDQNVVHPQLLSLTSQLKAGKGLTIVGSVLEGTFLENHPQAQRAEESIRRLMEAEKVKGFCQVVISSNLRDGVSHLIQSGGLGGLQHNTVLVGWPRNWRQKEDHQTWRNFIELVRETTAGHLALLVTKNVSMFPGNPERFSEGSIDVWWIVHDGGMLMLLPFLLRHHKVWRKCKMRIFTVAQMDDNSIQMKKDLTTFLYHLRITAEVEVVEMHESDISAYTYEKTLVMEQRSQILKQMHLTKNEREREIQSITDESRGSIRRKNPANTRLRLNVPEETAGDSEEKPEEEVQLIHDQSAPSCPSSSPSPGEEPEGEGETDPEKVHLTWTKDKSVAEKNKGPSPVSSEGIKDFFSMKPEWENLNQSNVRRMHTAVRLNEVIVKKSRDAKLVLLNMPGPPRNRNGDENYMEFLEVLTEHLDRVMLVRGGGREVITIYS
Numbers without * were called inactive.

How did Cc1ccccc1C(=O)N/N=C/c1ccccn1 do in these assays?
MT stabilize HCS: 4; Pf gametocyte: -10; bCat nuc transl: -4; WT yeast gro inh: -17; KCC2 mod: -0.38

Results for Cc1ccc(C(c2nnnn2CC2CCCO2)N2CCN(c3cccc(C)c3C)CC2)cc1 (stereo unspecified) ?
MT stabilize HCS: 7; Pf gametocyte: 3; bCat nuc transl: -4; WT yeast gro inh: 60*; KCC2 mod: -0.98

What do the screens show for `NC1=NC(=O)/C(=C/c2c(OS(=O)(=O)c3ccc(Cl)cc3)ccc3ccccc23)S1`?
MT stabilize HCS: 2; Pf gametocyte: -1; bCat nuc transl: -2; WT yeast gro inh: 5; KCC2 mod: 0.41

Results for Cc1cccc(/C=C/C(=O)c2ccc(NC3=NCCCS3)cc2)c1 ?
MT stabilize HCS: 11; Pf gametocyte: -10; bCat nuc transl: 11; WT yeast gro inh: 58; KCC2 mod: 0.12

How did COc1cc(/C=N/N=C(N)N)ccc1OCc1ccc(Cl)cc1 do in these assays?
MT stabilize HCS: 67*; Pf gametocyte: -9; bCat nuc transl: 2; WT yeast gro inh: -13; KCC2 mod: 0.028

Results for O=C1C2C3C=CC(CO)(O3)C2C(=O)N1c1ccccc1-c1ccccc1 (stereo unspecified) ?
MT stabilize HCS: 2; bCat nuc transl: -3; WT yeast gro inh: 69*; KCC2 mod: 0.15

What do the screens show for `NS(=O)(=O)c1ccc(NC(=S)NC2CCCCC2)cc1`?
MT stabilize HCS: 5; Pf gametocyte: -1; bCat nuc transl: 0; WT yeast gro inh: 2; KCC2 mod: 3.4

Results for O=C1C=C(c2ccc3c(c2)oc2ccccc23)C[C@@H](c2ccc3c(c2)OCO3)C1 ?
Pf gametocyte: 12

What do the screens show for `CC(C(c1cccs1)c1c(N)n(C)c(=O)n(C)c1=O)[N+](=O)[O-]` (stereo unspecified)?
Pf gametocyte: 0; bCat nuc transl: 1; KCC2 mod: 0.018

What do the screens show for `O=C(NCCCN1CCOCC1)C(=O)N/N=C/c1cccc2ccccc12`?
Pf gametocyte: -9; bCat nuc transl: -1; KCC2 mod: -0.54

How did CCOc1cccc(C(=O)Nc2ccc3oc(Cc4ccc(Cl)cc4)nc3c2)c1 do in these assays?
MT stabilize HCS: 21; bCat nuc transl: 1; WT yeast gro inh: 59*; KCC2 mod: -0.059

What do the screens show for `Cc1ccc(C(=O)Nc2nnc(-c3ccncc3)o2)cc1`?
MT stabilize HCS: 2; Pf gametocyte: -25; bCat nuc transl: -5; WT yeast gro inh: 6; KCC2 mod: 1.4

How did O=C(OCC#CCSc1nnc(-c2cccc3ccccc23)o1)c1cccc2[nH]ccc12 do in these assays?
Pf gametocyte: -33

Results for CSc1nc(O)c(C(c2ccc(OC(C)C)cc2)c2c(O)nc(SC)[nH]c2=O)c(=O)[nH]1 ?
Pf gametocyte: 3

Results for CC(C)CCN(N=O)[C@@H](Cc1ccccc1)CN(N=O)[C@@H](Cc1ccccc1)CN(C)N=O ?
MT stabilize HCS: 2; bCat nuc transl: -2; WT yeast gro inh: 5; KCC2 mod: -4.1*

Results for COC(=O)c1c(NC(=O)c2ccccc2)sc(C(=O)c2ccccc2)c1C ?
MT stabilize HCS: 4; bCat nuc transl: 0; WT yeast gro inh: -17; KCC2 mod: 8.4*

What do the screens show for `CCOc1ccc(-n2c(SCC(=O)Nc3cc(C)on3)nnc2-c2c[nH]c3ccccc23)cc1`?
MT stabilize HCS: 2; WT yeast gro inh: 63*; KCC2 mod: 0.039

How did CN(C)S(=O)(=O)N1CCN(C(=O)c2cccs2)CC1 do in these assays?
MT stabilize HCS: 1; Pf gametocyte: 29; bCat nuc transl: -2; WT yeast gro inh: -11

What do the screens show for `Cc1sc(NC(=O)c2ccccc2)c(C(c2ccc(Cl)cc2)N2CCN(CCO)CC2)c1C` (stereo unspecified)?
MT stabilize HCS: 2; Pf gametocyte: 13; WT yeast gro inh: 91*; KCC2 mod: -0.24

What do the screens show for `COc1ccc(C(=O)NCCCc2ccccc2)cc1`?
Pf gametocyte: -26

How did O=C(Nc1cccc(Cl)c1)C1C2CCC3C(CCC21)C3(Cl)Cl (stereo unspecified) do in these assays?
MT stabilize HCS: 4; Pf gametocyte: -24; bCat nuc transl: -2; WT yeast gro inh: 80*; KCC2 mod: 0.046

How did Cc1cc(C)c(S(=O)(=O)Nc2ccc(C(=O)O)cc2)cc1S(=O)(=O)Nc1ccc(C(=O)O)cc1 do in these assays?
Pf gametocyte: 1

How did C/C(N)=C(/C#N)C(=O)CSc1nn(-c2ccc(Cl)cc2)c(=S)s1 do in these assays?
MT stabilize HCS: 3; bCat nuc transl: -1; WT yeast gro inh: 47; KCC2 mod: -0.72

How did CN(C)c1ccc(/C=N/Nc2nncc3ccccc23)cc1 do in these assays?
Pf gametocyte: 7

What do the screens show for `COC(=O)c1ccccc1SC(CC(=O)c1ccccc1)c1ccc(F)cc1` (stereo unspecified)?
Pf gametocyte: 7; bCat nuc transl: 1; KCC2 mod: -0.46

Results for N#Cc1c2n(c3c(N)ncnc13)CCCCC2 ?
Pf gametocyte: 6; bCat nuc transl: 0; KCC2 mod: 0.61

How did Cc1cccc(-n2c(-c3ccco3)n[nH]c2=S)c1 do in these assays?
MT stabilize HCS: 5; Pf gametocyte: -4; WT yeast gro inh: -2; KCC2 mod: -0.23

What do the screens show for `C=C(C)C1CC=C(C)/C(=N/NC(=S)Nc2ccccc2)C1` (stereo unspecified)?
MT stabilize HCS: 3; bCat nuc transl: -3; WT yeast gro inh: 53; KCC2 mod: 6.5*

What do the screens show for `CCN(CC)CCOC(=O)c1ccc(NC(=O)c2ccc(Cl)c(S(=O)(=O)N3CCCCCC3)c2)cc1`?
MT stabilize HCS: 25*; Pf gametocyte: -3; bCat nuc transl: 5; WT yeast gro inh: 40; KCC2 mod: 0.34

Results for CCCCCn1c(C(Cc2ccccc2)NC(C)=O)nc2ccccc21 (stereo unspecified) ?
MT stabilize HCS: 3; bCat nuc transl: -2; WT yeast gro inh: 6; KCC2 mod: -0.36

Results for CCOc1ccc(NC(=S)N(CCc2c(C)[nH]c3ccc(C)cc23)Cc2ccco2)cc1 ?
MT stabilize HCS: 3; bCat nuc transl: -6; WT yeast gro inh: 67*; KCC2 mod: 0.51

Results for O=S(=O)(c1ccc(NC(=S)NCc2ccncc2)cc1)N1CCCCC1 ?
Pf gametocyte: 2; bCat nuc transl: 0; KCC2 mod: -0.24

Results for O=C(N/N=C/c1ccc2c(c1)OCO2)c1sc2cc(Cl)ccc2c1Cl ?
MT stabilize HCS: 19*; Pf gametocyte: -3; bCat nuc transl: -1; WT yeast gro inh: -15; KCC2 mod: -0.16

What do the screens show for `O=C(CCCCn1c(=S)[nH]c2ccsc2c1=O)NCc1ccc2c(c1)OCO2`?
MT stabilize HCS: 4; Pf gametocyte: 0; bCat nuc transl: 0; WT yeast gro inh: -4; KCC2 mod: -0.47

Results for Fc1cccc(F)c1-n1c(CN2CCCCC2)csc1=S ?
MT stabilize HCS: 16*; Pf gametocyte: -14; bCat nuc transl: -2; WT yeast gro inh: 21; KCC2 mod: -1.7
